Calls of active or inactive are those of the source. No cut-off for these calls is given here.
What was measured:
[1] = system: HCT-116; experiment: Induction of apoptosis in human HCT116 cells assessed as early apoptotic cells at 30 uM after 48 hrs by annexin V-FITC/propidium iodide staining-based flow cytometric analysis in presence of NAC (reference value: 1.1%); type: functional
[2] = system: HCT-116; experiment: Induction of apoptosis in human HCT116 cells assessed as late apoptotic cells at 7.5 uM after 48 hrs by annexin V-FITC/propidium iodide staining-based flow cytometric analysis (reference value: 5.2%); type: functional
[3] = Downregulation of ATR expression in human HCT116 cells at 30 uM after 1 hr by Western blot analysis; type: functional, cell-based; conditions: HCT-116, TDE = time-dependent effect
Outline: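 HCT116 cells exposed for 1 h in complete medium; RIPA lysates quantified by BCA, equal protein separated on 8–13% SDS-PAGE, transferred to PVDF, probed with primary antibodies overnight at 4 °C and HRP secondaries, chemiluminescence read-out.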

[4] = Decrease in phosphorylated p27 expression at Thr187 in human HCT116 cells after 24 hrs by western blot analysis; type: functional, cell-based; conditions: HCT-116
Outline: (§1)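 HCT116 cells exposed 24 h in complete medium; lysed in RIPA buffer (pH 8.0), protein by BCA, equal loads run on 8–13% SDS-PAGE, PVDF transfer, blocked in 5% BSA/TBST, primary antibodies overnight at 4 °C, HRP secondaries 2 h RT, ECL detection; β-actin as loading control.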

[5] = Upregulation of phosphorylated ATR expression in human HCT116 cells at 1 hr by Western blot analysis; type: functional, cell-based; conditions: HCT-116
[6] = system: HCT-116; experiment: Induction of cell cycle arrest in human HCT116 cells assessed as accumulation at S phase at 7.5 uM after 48 hrs by propidium iodide staining-based flow cytometric analysis in presence of RNase A (reference value: 16.2%); type: functional
[7] = system: HCT-116; experiment: Induction of cell cycle arrest in human HCT116 cells assessed as accumulation at sub-G1 phase at 7.5 uM after 48 hrs by propidium iodide staining-based flow cytometric analysis in presence of RNase A (reference value: 6.5%); type: functional
[8] = system: HCT-116; experiment: Induction of apoptosis in human HCT116 cells assessed as dead cells at 15 uM after 48 hrs by annexin V-FITC/propidium iodide staining-based flow cytometric analysis (reference value: 2%); type: functional
[9] = target: T1, Serine-protein kinase ATM/ATR (Homo sapiens) (UniProt Q13315+Q13535); experiment: Activation of ATM/ATR in human HCT116 cells assessed as increase in Chk1 phosphorylation at S345 at 7.5 to 30 uM after 24 hrs by Western blot analysis; type: cell-based; conditions: HCT-116; outline: as §1
[10] = system: HCT-116; experiment: Increase in p21 expression in human HCT116 cells after 24 hrs by western blot analysis; type: functional, cell-based; outline: as §1
[11] = system: HCT-116; experiment: Induction of cell cycle arrest in human HCT116 cells assessed as accumulation at G0/G1 phase at 15 uM after 24 hrs by propidium iodide staining-based flow cytometric analysis in presence of RNase A (reference value: 64.6%); type: functional
[12] = system: Mus musculus; experiment: Upregulation of p21 in human HCT116 cells xenografted in nude mouse at 5 to 10 mg/kg, ip administered 3 times per week measured on day 41 by Western blot analysis; type: functional, organism-based; conditions: HCT-116
Outline: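 HCT116 xenografts in nude mice dosed ip at 5 or 10 mg/kg three times weekly to day 41. Portions of the excised frozen tumors were thawed on ice, homogenized in complete lysis buffer, protein quantified by Bradford, and p21, p27 and Skp2 assessed by Western blot with β-actin as internal control.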

[13] = target: T1, Serine-protein kinase ATM/ATR (Homo sapiens); experiment: Activation of ATM/ATR in human HCT116 cells assessed as increase in Chk2 phosphorylation at Thr68 at 7.5 to 30 uM after 24 hrs by Western blot analysis; type: cell-based; conditions: HCT-116; outline: as §1
[14] = system: HCT-116; experiment: Induction of cell cycle arrest in human HCT116 cells assessed as accumulation at sub-G1 phase at 15 uM after 48 hrs by propidium iodide staining-based flow cytometric analysis in presence of RNase A (reference value: 6.5%); type: functional
[15] = system: HCT-116; experiment: Induction of apoptosis in human HCT116 cells assessed as late apoptotic cells at 30 uM after 48 hrs by annexin V-FITC/propidium iodide staining-based flow cytometric analysis (reference value: 7.2%); type: functional
[16] = Antitumor activity against human HCT116 cells xenografted in nude mouse assessed as tumor growth inhibition at 5 mg/kg, ip administered 3 times per week measured on day 41; type: functional; conditions: HCT-116, ip, 984 h, read-out: TGI
Outline: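 Nude mice given 2 × 10^6 HCT116 cells subcutaneously in flank; at ~120 mm3 randomised, six per group; ip dosing in 200 μL, test agent 5 or 10 mg/kg three times weekly, irinotecan 10 mg/kg once weekly; tumour volume measured twice weekly to day 41; body weight tracked for toxicity.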

[17] = system: HCT-116; experiment: Induction of apoptosis in human HCT116 cells assessed as viable cells at 7.5 uM after 48 hrs by annexin V-FITC/propidium iodide staining-based flow cytometric analysis (reference value: 91.2%); type: functional; conditions: HCT-116, 48 h, read-out: Activity
[18] = system: HCT-116; experiment: Induction of cell cycle arrest in human HCT116 cells assessed as accumulation at sub-G1 phase at 30 uM after 24 hrs by propidium iodide staining-based flow cytometric analysis in presence of RNase A (reference value: 1.5%); type: functional
[19] = system: K562; experiment: Antiproliferative activity against human K562 cells after 24 to 72 hrs by SRB assay; type: functional, cell-based
Outline: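 Cells grown in 96-well plates (RPMI 1640; MRC-5 in MEM, 10% FBS, antibiotics) with compound […]; fixed in 10% TCA 30 min at 4 °C, stained 0.4% SRB in 1% acetic acid 1 h, dye dissolved in 10 mM Tris pH 10.0, A515 read; viability as % of solvent control, IC50 by nonlinear regression; mean of three independent experiments.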

[20] = target: T1, Serine-protein kinase ATM/ATR (Homo sapiens); experiment: Activation of ATM/ATR in human HCT116 cells assessed as downregulation of cdc25C level after 24 hrs by Western blot analysis; type: cell-based; conditions: HCT-116; outline: as §1
[21] = system: HCT-116; experiment: Reduction in histone H3 Lys9 acetylation in human HCT116 cells at 7.5 to 30 uM after 24 hrs by Western blot analysis; type: functional, cell-based
[22] = system: HCT-116; experiment: Induction of apoptosis in human HCT116 cells assessed as late apoptotic cells at 30 uM after 48 hrs by annexin V-FITC/propidium iodide staining-based flow cytometric analysis (reference value: 5.2%); type: functional
[23] = system: HCT-116; experiment: Induction of reactive oxygen species in human HCT116 cells at 7.5 uM after 48 hrs by DCFH-DA staining-based flow cytometric analysis (reference value: 5.1%); type: functional
[24] = system: HCT-116; experiment: Induction of apoptosis in human HCT116 cells assessed as early apoptotic cells at 30 uM after 48 hrs by annexin V-FITC/propidium iodide staining-based flow cytometric analysis (reference value: 1.1%); type: functional
[25] = Downregulation of CDK2 expression in human HCT116 cells at 7.5 to 30 uM after 24 hrs by Western blot analysis; type: functional, cell-based; conditions: HCT-116; outline: as §1
[26] = target: S-phase kinase-associated protein 1/2 (Homo sapiens) (UniProt Q13309+P63208); experiment: Inhibition of Skp2/Skp1 protein interaction in human HCT116 cells after 24 hrs by immunoprecipitation assay; type: cell-based; conditions: HCT-116
Sequence of S-phase kinase-associated protein 1/2 (Homo sapiens) (P63208 whole entry, looked up): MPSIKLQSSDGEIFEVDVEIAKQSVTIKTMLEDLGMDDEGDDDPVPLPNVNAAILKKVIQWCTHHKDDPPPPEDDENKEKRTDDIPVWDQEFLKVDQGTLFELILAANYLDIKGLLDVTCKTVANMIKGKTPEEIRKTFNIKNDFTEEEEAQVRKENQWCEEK
Sequence of S-phase kinase-associated protein 1/2 (Homo sapiens) (Q13309 whole entry, looked up): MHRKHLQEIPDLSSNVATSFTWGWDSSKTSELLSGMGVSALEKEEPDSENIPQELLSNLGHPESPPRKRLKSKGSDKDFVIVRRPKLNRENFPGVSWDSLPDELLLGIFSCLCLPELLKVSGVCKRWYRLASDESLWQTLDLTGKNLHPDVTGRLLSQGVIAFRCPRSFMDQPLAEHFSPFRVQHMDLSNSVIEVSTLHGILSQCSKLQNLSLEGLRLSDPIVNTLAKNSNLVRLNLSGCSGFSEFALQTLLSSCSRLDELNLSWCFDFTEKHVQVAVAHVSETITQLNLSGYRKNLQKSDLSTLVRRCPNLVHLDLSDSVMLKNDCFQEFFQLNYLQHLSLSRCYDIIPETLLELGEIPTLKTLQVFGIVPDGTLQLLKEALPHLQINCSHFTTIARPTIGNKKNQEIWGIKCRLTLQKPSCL
Outline: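 Protein measured by Bradford. Equal protein incubated with Protein G sepharose and the capture antibody (anti-p53, anti-Cul-1 or anti-Skp2) overnight at 4 °C. Bead eluates boiled in Laemmli/2-mercaptoethanol and analysed by Western blot.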

O=C/C=C/c1ccc2c(c1)O[C@@H](CO)[C@H](c1ccc(O)c(O)c1)O2 [AMERICANIN A]
Activity [1]: 2.7%
Activity [2]: 10.4%
Activity [3]: tde
Activity [4]: Active
Activity [5]: Dose-dependent effect
Activity [6]: 13.5%
Activity [7]: 7.6%
Activity [8]: 0.4%
Activity [9]: Dose-dependent effect
Activity [10]: Dose-dependent effect
Activity [11]: 47.5%
Activity [12]: Active
Activity [13]: Dose-dependent effect
Activity [14]: 37.9%
Activity [15]: 36.5%
inhibition in vivo at 5 mg/kg [16]: 45%
viability at 7.5 µM [17]: 84.6%
Activity [18]: 4%
IC50 [19]: 12.9 µM
Activity [20]: Dose-dependent effect
Activity [21]: Active
Activity [22]: 18.9%
Activity [23]: 5.2%
Activity [24]: 7%
Activity [25]: Active
inhibition [26]: inactive

Source: ChEMBL document CHEMBL3758106, “Antitumor Activity of Americanin A Isolated from the Seeds of Phytolacca americana by Regulating the ATM/ATR Signaling Pathway and the Skp2-p27 Axis in Human Colon Cancer Cells” (J Nat Prod, 2015)
